Experimental findings from PubChem BioAssay are described below.

The source made the active and inactive calls.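 How the source made its calls, unless noted: active means viability loss from added drug above about 55%, and viability with drug at most 40%, in both replicates (limit read from the data, passing the limit was not always enough); inconclusive means both conditions met in only one replicate; inactive means neither replicate meets both conditions.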

The nature of assay [1]: Her2 expression decrease, cell viability multiplex – SKBR3 breast tumor cells, AlphaScreen, ATP viability, primary screen (AID 461;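 active means Her2 level under about 52% in both replicate screens, with viability over 70% of control, limit read from the data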;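 on Her2 level: lower value means less Her2 protein in the cells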;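 on viability: percent of carrier control wells set as 100% viability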). To be noted: SKBR3 Her2 protein level, 18-24 h, measured here: SKBR3 viability, ATP luminescence, at 10 µM. Background: Bead proximity is the source of the signal in Alpha formats.
In assay [2] the target is Receptor tyrosine-protein kinase erbB-2 (Homo sapiens) (UniProt P04626). The assay is described as above. To be noted: 18-24 h, at 10 µM, stronger effect = lower value.
Sequence of Receptor tyrosine-protein kinase erbB-2 (Homo sapiens) (P04626 whole entry, looked up): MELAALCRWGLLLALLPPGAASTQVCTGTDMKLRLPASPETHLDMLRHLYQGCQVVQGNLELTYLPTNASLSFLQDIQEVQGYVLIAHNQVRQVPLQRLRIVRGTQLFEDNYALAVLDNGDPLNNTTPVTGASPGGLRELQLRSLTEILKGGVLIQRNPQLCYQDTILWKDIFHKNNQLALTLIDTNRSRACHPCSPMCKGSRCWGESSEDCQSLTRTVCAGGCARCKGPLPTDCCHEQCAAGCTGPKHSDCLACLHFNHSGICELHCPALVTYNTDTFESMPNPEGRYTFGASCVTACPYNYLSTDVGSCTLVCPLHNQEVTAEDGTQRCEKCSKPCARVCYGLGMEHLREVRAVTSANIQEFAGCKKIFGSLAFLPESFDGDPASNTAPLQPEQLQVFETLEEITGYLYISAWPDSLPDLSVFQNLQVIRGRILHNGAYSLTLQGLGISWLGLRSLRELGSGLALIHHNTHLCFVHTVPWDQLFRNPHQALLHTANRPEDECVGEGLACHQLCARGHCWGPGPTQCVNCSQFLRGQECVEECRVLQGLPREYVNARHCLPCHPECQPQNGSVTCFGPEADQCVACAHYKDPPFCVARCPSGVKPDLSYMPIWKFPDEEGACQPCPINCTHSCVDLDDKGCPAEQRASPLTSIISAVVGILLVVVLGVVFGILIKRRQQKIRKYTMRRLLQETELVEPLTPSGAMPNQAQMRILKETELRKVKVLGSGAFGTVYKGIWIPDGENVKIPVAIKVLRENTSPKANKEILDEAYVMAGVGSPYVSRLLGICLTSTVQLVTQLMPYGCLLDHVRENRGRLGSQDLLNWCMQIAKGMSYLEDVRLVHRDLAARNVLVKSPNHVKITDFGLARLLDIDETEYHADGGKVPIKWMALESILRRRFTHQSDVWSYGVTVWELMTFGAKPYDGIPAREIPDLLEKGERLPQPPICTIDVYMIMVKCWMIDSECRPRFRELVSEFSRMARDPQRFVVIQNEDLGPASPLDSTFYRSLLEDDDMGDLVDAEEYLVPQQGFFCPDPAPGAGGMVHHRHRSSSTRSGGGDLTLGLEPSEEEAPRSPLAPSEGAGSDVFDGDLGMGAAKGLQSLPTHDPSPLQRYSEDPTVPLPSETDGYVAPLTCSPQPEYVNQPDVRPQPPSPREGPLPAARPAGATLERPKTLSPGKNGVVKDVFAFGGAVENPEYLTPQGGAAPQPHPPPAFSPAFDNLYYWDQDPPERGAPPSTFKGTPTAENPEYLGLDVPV
Assay [3] can be described thus: reduced viability of SK-BR-3 breast cancer cells – cell-based, 24 h, human, pilot screen (AID 572;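 active means viability at or below 10% of carrier control in both of two separate runs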;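 further: compound exposure lasted between 18 and 24 h rather than exactly 24 h; 100% = carrier-treated control wells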). As to conditions: SK-BR-3 viability, CellTiter-Glo luminescence, at 10 µM, stronger effect = lower value. A general note: Cellular ATP, detected with luciferase, serves as a proxy for viable cell number.
The nature of assay [4]: HUVEC growth inhibition – cell-based, human, primary screen (AID 575;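 active means viability at or below 30% in both replicate assays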;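 further: 100% = median of untreated cell wells with 0.1% DMSO on each plate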). As to conditions: HUVEC proliferation, CellTiter-Glo luminescence, 72 h; at 10 µM; stronger effect = lower value. The gist of the method:
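Test system: primary human umbilical vein endothelial cells. Quantity: 1250 cells/well. Compound: single 10 µM dose, 0.1% DMSO, from 5x medium stock. Timing: 72 h treatment at 37 °C. Detection: ATP-based CellTiter-Glo luminescent read. Benchmarks: vehicle and MePR control wells. Format: 384-well plates coated with collagen.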

Assay [5] is described as follows: H69AR cell proliferation blockers – human, duplicate replicates, primary screen (AID 580;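 active means viability at or under a set limit in both replicates, limit being median viability minus 3 SD, cut at about 48% in these data, passing the limit was not always enough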;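 further: 100% = mean luminescence of untreated wells and 0% = no signal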). As to conditions: H69AR lung tumor cells viability, ATP luminescence, 72 h; at 10 µM; stronger effect = lower value.
Assay [6] can be described thus: MRP1 drug-resistance reversers in H69AR cells – cell-based, doxorubicin co-treatment, pilot screen (AID 601). As to conditions: CellTiter-Glo, 72 h, at 10 µM; for differential viability (reversal): stronger effect = higher value.
Assay [7] is described as follows: yeast transport mutant growth inhibition pilot in 384-well plates, post-Golgi transport modulator project (AID 636; in the data active means inhibition above about 31%). To be noted: absorbance 615 nm, about 18 h, stronger effect = higher value.
Assay [8] in a line: growth suppression of yeast trafficking mutant, preliminary HTS, modulators of trafficking downstream of Golgi apparatus project, 1536-format plate, OD 615 nm (AID 637; in the data active means inhibition above about 30%). To be noted: yeast transport mutant growth, absorbance 615 nm, 18 h; stronger effect = higher value.
Where [9] appears, read: H69AR cells + 2 uM doxorubicin, measured here: viability with 2 uM doxorubicin, stronger effect = lower value.
Where [10] appears, read: H69AR cells, compound alone cytotoxicity.

What is called viability is a read-out of living cells in per cent, often relative to untreated cells. A word on the inhibition: it is the drop in the measured response relative to a control, in per cent. `NC(=O)C1(N2CCCCC2)CCN(Cc2ccccc2Cl)CC1`: the viability in assay [1] was 102%; in assay [3] it was 102% (inactive); in assay [4] it was 87.8% (inactive); in assay [5] it was 83.8% (inactive); in assay [6] (setting [9]) it was 80.8%; in assay [6] (setting [10]) it was 83.8%. Also, the Her2 level in assay [2] was 77% (inactive). Also, the differential viability (reversal) in assay [6] (H69AR cells + 2 uM doxorubicin) is 3.07% (inactive). The figures for the inhibition in assay [7] and in assay [8] were -6.62% (inactive) and -1.17% (inactive), respectively.

As to `CCOC(=O)C1CCN(C(=O)CSc2n[nH]c(=O)[nH]c2=O)CC1`, the viability in assay [1] is 109%; in assay [3], 109% (inactive); in assay [4] it was 94.6% (inactive); in assay [5], 102% (inactive); in assay [6] (setting [9]), 96.7%; in assay [6] (setting [10]) it was 102%. In addition, the Her2 level in assay [2] is 90% (inactive). The differential viability (reversal) in assay [6] (H69AR cells + 2 uM doxorubicin) was 5.61% (inactive). For the same compound, the inhibition in assay [7] was -8.51% (inactive); in assay [8] it was 3.67% (inactive).

`Cn1c(=O)[nH]c(=O)c2[nH]c(NCCCN3CCOCC3)nc21`: the viability was 93.5% in assay [1]; 93.5% (inactive) in assay [3]; 92.1% (inactive) in assay [4]; 101% (inactive) in assay [5]; 85% in assay [6] (setting [9]); 101% in assay [6] (setting [10]). For the same compound, the Her2 level in assay [2] is 85.5% (inactive). Moreover, in assay [6] (H69AR cells + 2 uM doxorubicin), the differential viability (reversal) was 16.1% (inactive). In addition, the inhibition in assay [7] is -2.47% (inactive); in assay [8], -0.79% (inactive).

As for `CCOC(=O)N1CCN(c2cc(=O)n(-c3ccc(OCC)cc3)c(=O)[nH]2)CC1`, the viability in assay [1] was 106%; in assay [3], 106% (inactive); in assay [4] it was 104% (inactive); in assay [5], 97.5% (inactive); in assay [6] (setting [9]) it was 90.7%; in assay [6] (setting [10]), 97.5%. In addition, the Her2 level in assay [2] is 100% (inactive). In addition, in assay [6] (H69AR cells + 2 uM doxorubicin), the differential viability (reversal) was 6.84% (inactive). For the same compound, the inhibition is -4.93% (inactive) in assay [7] and -1.97% (inactive) in assay [8].

In the case of `O=C(NCc1cccs1)C1CCN(S(=O)(=O)c2cccs2)CC1`, the viability in assay [1] was 103%; in assay [3], 103% (inactive); in assay [4], 89.8% (inactive); in assay [5], 102% (inactive); in assay [6] (setting [9]), 74.6%; in assay [6] (setting [10]), 102%. Besides, the Her2 level in assay [2] was 89% (inactive). Moreover, the differential viability (reversal) in assay [6] (H69AR cells + 2 uM doxorubicin) is 26.9% (inactive). Besides, the figures for the inhibition in assay [7] and in assay [8] were -5.19% (inactive) and -4.29% (inactive), respectively.

In the case of `CC(C)CCNC(=O)C1CCN(C(=O)N(C)C)CC1`, the viability was 104% in assay [1]; 104% (inactive) in assay [3]; 108% (inactive) in assay [4]; 98.8% (inactive) in assay [5]; 93.8% in assay [6] (setting [9]); 98.8% in assay [6] (setting [10]). The Her2 level in assay [2] was 125% (inactive). The differential viability (reversal) in assay [6] (H69AR cells + 2 uM doxorubicin) was 5% (inactive). The inhibition in assay [7] was -1.41% (inactive); in assay [8], -1.33% (inactive).

As for `CCCNC(=O)c1ccccc1C(=O)NCCC`, the viability in assay [1] is 93.5%; in assay [3] it was 93.5% (inactive); in assay [4], 103% (inactive); in assay [5], 90.5% (inactive); in assay [6] (setting [9]), 95.5%; in assay [6] (setting [10]), 90.5%. Also, the Her2 level in assay [2] was 88.5% (inactive). Besides, in assay [6] (H69AR cells + 2 uM doxorubicin), the differential viability (reversal) was -4.96% (inactive). Moreover, the inhibition in assay [7] is 4.16% (inactive); in assay [8] it was 18.9% (inactive).

As to `COc1ccc(/C(O)=C2/C(=O)C(=O)N(CCCN(C)C)C2c2ccco2)cc1Cl` (stereo not given), the viability in assay [1] was 104%; in assay [3], 104% (inactive); in assay [4], 120% (inactive); in assay [5], 95.8% (inactive); in assay [6] (setting [9]), 88.6%; in assay [6] (setting [10]), 95.8%. Further, the Her2 level in assay [2] is 98.5% (inactive). Besides, the differential viability (reversal) in assay [6] (H69AR cells + 2 uM doxorubicin) was 7.21% (inactive). Further, the inhibition in assay [7] was -6.62% (inactive); in assay [8], -10.7% (inactive).

Regarding `O=C(O)Cn1cc(C(=O)c2ccco2)c2ccccc21`, the viability was 95% in assay [1]; 95% (inactive) in assay [3]; 105% (inactive) in assay [4]; 85.5% (inactive) in assay [5]; 90.3% in assay [6] (setting [9]); 85.5% in assay [6] (setting [10]). In addition, the Her2 level in assay [2] is 100% (inactive). Also, the differential viability (reversal) in assay [6] (H69AR cells + 2 uM doxorubicin) was -4.73% (inactive). Moreover, the inhibition in assay [7] is -0.52% (inactive); in assay [8], 3.61% (inactive).

For `CCC(C(=O)O)n1c(C(F)(F)F)nc2ccccc21` (stereo not given), the viability was 105% in assay [1]; 105% (inactive) in assay [3]; 105% (inactive) in assay [4]; 103% (inactive) in assay [5]; 99.3% in assay [6] (setting [9]); 103% in assay [6] (setting [10]). Moreover, the Her2 level in assay [2] was 116% (inactive). Further, the differential viability (reversal) in assay [6] (H69AR cells + 2 uM doxorubicin) was 3.27% (inactive). Further, the values for the inhibition in assay [7] and in assay [8] were -5.62% (inactive) and 0% (inactive), respectively.

`COc1ccccc1NC(=O)N1CCCC1C(=O)NC1CCCCC1` (stereo not given): the viability in assay [1] is 104%; in assay [3] it was 104% (inactive); in assay [4], 101% (inactive); in assay [5] it was 80.1% (inactive); in assay [6] (setting [9]), 84.7%; in assay [6] (setting [10]) it was 80.1%. Also, the Her2 level in assay [2] is 91.5% (inactive). Further, in assay [6] (H69AR cells + 2 uM doxorubicin), the differential viability (reversal) is -4.57% (inactive). The inhibition is -9.32% (inactive) in assay [7] and -2.5% (inactive) in assay [8].

Turning to `COc1cc2c(cc1NC(=O)CN1CCN(S(=O)(=O)c3ccc(F)cc3)CC1)oc1ccccc12`, the viability in assay [1] was 93.5%; in assay [3] it was 93.5% (inactive); in assay [4], 66.4% (inactive); in assay [5], 95.7% (inactive); in assay [6] (setting [9]) it was 94.4%; in assay [6] (setting [10]), 95.7%. Besides, the Her2 level in assay [2] was 105% (inactive). For the same compound, the differential viability (reversal) in assay [6] (H69AR cells + 2 uM doxorubicin) was 1.29% (inactive). Also, the inhibition in assay [7] was -2.37% (inactive); in assay [8] it was 3.33% (inactive).

`COc1ccc(C2CC(c3ccccc3)Nc3nc(NC(=O)c4cccs4)nn32)cc1` (stereo not given): the viability in assay [1] was 81.5%; in assay [3], 81.5% (inactive); in assay [4], 83.3% (inactive); in assay [5] it was 88.3% (inactive); in assay [6] (setting [9]), 83.4%; in assay [6] (setting [10]), 88.3%. Also, the Her2 level in assay [2] is 94.5% (inactive). Moreover, in assay [6] (H69AR cells + 2 uM doxorubicin), the differential viability (reversal) was 4.87% (inactive). Moreover, the inhibition in assay [7] was -1.69% (inactive); in assay [8] it was -5.08% (inactive).

`Clc1ccc(CSc2nnc(Cn3cnc4ccccc43)o2)cc1`: the viability in assay [1] was 74.5%; in assay [3] it was 74.5% (inactive); in assay [4], 48.2% (inactive); in assay [5], 99.2% (inactive); in assay [6] (setting [9]), 97.2%; in assay [6] (setting [10]), 99.2%. The Her2 level in assay [2] is 72% (inactive). For the same compound, the differential viability (reversal) in assay [6] (H69AR cells + 2 uM doxorubicin) is 2.03% (inactive). Moreover, the inhibition in assay [7] was -4.32% (inactive); in assay [8], -1.8% (inactive).

Regarding `COc1ccc(-n2c(SCCC(=O)O)nnc2-c2ccncc2)cc1`, the viability in assay [1] was 96%; in assay [3], 96% (inactive); in assay [4], 97% (inactive); in assay [5], 96.7% (inactive); in assay [6] (setting [9]), 96.1%; in assay [6] (setting [10]), 96.7%. In addition, the Her2 level in assay [2] is 96% (inactive). For the same compound, in assay [6] (H69AR cells + 2 uM doxorubicin), the differential viability (reversal) was 0.675% (inactive). For the same compound, the inhibition in assay [7] is -3.42% (inactive); in assay [8], 0.32% (inactive).

For `O=C(Nc1ccccn1)NC(C(F)(F)F)C(F)(F)F`, the viability in assay [1] was 98.5%; in assay [3], 98.5% (inactive); in assay [4], 100% (inactive); in assay [5], 92.9% (inactive); in assay [6] (setting [9]), 90.3%; in assay [6] (setting [10]), 92.9%. Besides, the Her2 level in assay [2] is 102% (inactive). Moreover, the differential viability (reversal) in assay [6] (H69AR cells + 2 uM doxorubicin) was 2.58% (inactive). Further, the inhibition in assay [7] was -1.07% (inactive); in assay [8], 1.15% (inactive).
